According to ChEMBL document CHEMBL1123282, “Antiinflammatory activity of substituted 6-hydroxypyrimido[2,1-f]purine-2,4,8(1H,3H,9H)-triones. Atypical nonsteroidal antiinflammatory agents” (J Med Chem, 1986):
“And” between values parts separate entries of the source, which are not always exact repeats. Equal values may be shown once.

Columns and labels:
Rattus norvegicus [1] = assay: Antiinflammatory activity against collagen II arthritis in rats, activity % inhibition in noninjected paw edema; assay type: functional; set-up: concentration or dose not given beside the values
Summary of the method: (§1)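 Rats immunised with bovine articular-cartilage type II collagen (dissolved in 0.01 M AcOH for 24 h at 4 °C, dialysed against saline) mixed in equal volume with incomplete Freund's adjuvant. Paws were examined weekly for 7 weeks. An animal counted as arthritic at Δ paw volume ≥8.0 (injected paw) or ≥4.0 (noninjected paw). Bone lesions were scored on lateral-projection foot radiographs. 16 rats/group.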

Rattus norvegicus [2] = assay: Compound was tested in vivo for antiinflammatory activity against chronic adjuvant arthritic rat by prophylactic inhibition 2 degree paw after peroral administration of 18 mg/kg of dose; conditions: po
Rattus norvegicus [3] = organism: Rattus norvegicus; assay: Antiinflammatory activity on the development of collagen II arthritis in rats, measured based on animals positive for arthritis by the presence of bone lesions; assay type: functional; summary of the method: as §1
[4] = biological target: Cyclooxygenase (Rattus norvegicus) (UniProt P35355+Q63921); assay: In vitro inhibitory activity against Prostaglandin G/H synthase in rat neutrophils at a dose of 50 uM
Rattus norvegicus [5] = organism: Rattus norvegicus; assay: Antiinflammatory activity by immune response to collagen II antigen in rats antibody titer was determined by passive hemagglutinination; assay type: functional
Summary of the method: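 In rats with bovine type II collagen/incomplete Freund's adjuvant arthritis, the antibody response to collagen II was titred by passive hemagglutination. The delayed-type hypersensitivity component, ear thickness 24 h after intrapinna antigen, was read at day 21.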

Rattus norvegicus [6] = assay: Antiinflammatory activity on the development of collagen II arthritis in rats, measured based on animals positive for arthritis by the presence of paw edema; assay type: functional; summary of the method: as §1
[7] = biological target: T1, Polyunsaturated fatty acid 5-lipoxygenase (Rattus norvegicus) (UniProt P12527); assay: In vitro inhibitory activity against Lipoxygenase in rat neutrophils at a dose of 50 uM
T1 sequence (whole entry): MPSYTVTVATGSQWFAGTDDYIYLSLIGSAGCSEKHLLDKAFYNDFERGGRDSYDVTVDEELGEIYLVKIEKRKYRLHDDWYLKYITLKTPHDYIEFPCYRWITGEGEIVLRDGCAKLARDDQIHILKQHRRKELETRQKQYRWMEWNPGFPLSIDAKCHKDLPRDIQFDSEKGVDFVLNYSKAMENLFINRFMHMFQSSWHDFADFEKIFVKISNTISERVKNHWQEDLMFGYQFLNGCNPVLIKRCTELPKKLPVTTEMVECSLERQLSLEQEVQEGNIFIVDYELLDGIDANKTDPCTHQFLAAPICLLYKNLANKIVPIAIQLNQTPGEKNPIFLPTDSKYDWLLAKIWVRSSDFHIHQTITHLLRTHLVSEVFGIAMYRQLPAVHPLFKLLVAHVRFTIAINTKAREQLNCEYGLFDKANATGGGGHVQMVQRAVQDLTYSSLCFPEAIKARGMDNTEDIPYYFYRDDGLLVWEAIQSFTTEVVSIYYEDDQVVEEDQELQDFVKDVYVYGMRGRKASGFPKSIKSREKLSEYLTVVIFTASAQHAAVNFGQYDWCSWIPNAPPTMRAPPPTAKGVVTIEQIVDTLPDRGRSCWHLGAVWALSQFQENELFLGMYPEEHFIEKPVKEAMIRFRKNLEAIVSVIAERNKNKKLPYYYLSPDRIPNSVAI
Summary of the method: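 Neutrophils come from the 4 h pleural exudate of male Wistar-Lewis rats given iv BSA plus intrapleural rabbit anti-BSA IgG. Cells are washed, red cells lysed with NH4Cl, and resuspended at about 5×10^6 cells/0.1 mL in Tris pH 7.4 with NaCl and 1 mM CaCl2. Cells are preincubated with compound 4 min at room temperature.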

Rattus norvegicus [8] = assay: Compound was tested for gastric Ulcerogenic effect in rats, activity expressed as lesion length at a dose of 300 mg/kg
Rattus norvegicus [9] = assay: Compound was tested for intestinal Ulcerogenic effect in rats at a dose of 10 mg/kg; assay type: functional
Summary of the method: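 Normal fed rats were gavaged once daily for three consecutive days at 10–300 mg/kg and killed 24 h after the last dose. Intestines were examined for ulcers, recording incidence per group of 8 and a lesion score (±SE).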

Rattus norvegicus [10] = assay: Tested in vivo for antiinflammatory activity against chronic adjuvant arthritic rat by prophylactic inhibition 2 degree paw after peroral administration of 9 mg/kg of dose; assay type: functional; conditions: route oral
Summary of the method: (§2)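 Prophylactic regimen, rats. Adjuvant is heat-killed Mycobacterium tuberculosis ground to a fine powder in paraffin oil (6 mg/mL); 0.1 mL is injected into the left hind paw. Oral drug is given 1 h before adjuvant challenge, then for 21 consecutive days; controls receive methyl cellulose. Left (1°) and right (2°) hind paw volumes are measured by plethysmograph.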

Rattus norvegicus [11] = assay: Tested in vivo for antiinflammatory activity against chronic adjuvant arthritic rat by prophylactic inhibition 1 degree paw after peroral administration of 9 mg/kg of dose; assay type: functional; conditions: route oral; summary of the method: as §2
Rattus norvegicus [12] = assay: In vivo antiinflammatory activity against rats by RPAR(reverse passive Arthus reaction) synovitis method; assay type: functional; set-up: concentration or dose not given beside the values
Summary of the method: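 Lewis rats, oral drug or placebo 1 h before iv BSA (2.28 mg in saline), then intraarticular rabbit anti-BSA (0.54 mg) into one knee and saline into the other, under light anesthesia. Second oral dose at 3 h; the total of both doses is the calculated dose. About 17 h after induction, subpatellar tissue with synovium is excised and weighed. Response is antibody-minus-saline knee weight, tested by analysis of variance.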

Rattus norvegicus [13] = assay: Compound was tested in vivo against chronic adjuvant arthritic rat by prophylactic inhibition 2 degree paw. Relative potency with respect to (8-Benzyl-5-hydroxy-1,3-dimethyl-6-propyl-1H,8H-1,3,4b,8,9-pentaaza-fluorene-2,4,7-trione); assay type: functional
Rattus norvegicus [14] = assay: Compound was tested in vivo for antiinflammatory activity against chronic adjuvant arthritic rat by therapeutic inhibition 2 degree paw after peroral administration of 10 mg/kg of dose; assay type: functional; conditions: route oral
Rattus norvegicus [15] = assay: Compound was tested in vivo for antiinflammatory activity against chronic adjuvant arthritic rat by therapeutic inhibition 1 degree paw after peroral administration of 3.3 mg/kg of dose; assay type: functional; conditions: route oral
Rattus norvegicus [16] = assay: Compound was tested in vivo for antiinflammatory activity against chronic adjuvant arthritic rat by therapeutic inhibition 1 degree paw after peroral administration of 30 mg/kg of dose; assay type: functional; conditions: route oral

Row | inhibition [4] | inhibition [7] | SMILES | Inhibition (Rattus norvegicus [1]) | inhibition in vivo at 18 mg/kg (Rattus norvegicus [2]) | Positive (Rattus norvegicus [3]) | Antibody titer (Rattus norvegicus [5]) | Positive (Rattus norvegicus [6]) | Length (Rattus norvegicus [8]) | Ulcer incidence (Rattus norvegicus [9]) | inhibition in vivo at 9 mg/kg (Rattus norvegicus [10]) | inhibition in vivo at 9 mg/kg (Rattus norvegicus [11]) | Inhibition (Rattus norvegicus [12]) | Relative potency (Rattus norvegicus [13]) | inhibition in vivo at 10 mg/kg (Rattus norvegicus [14]) | inhibition in vivo at 3.3 mg/kg (Rattus norvegicus [15]) | inhibition in vivo at 30 mg/kg (Rattus norvegicus [16])
1 | 36% | 0% and 8% | CCCc1c(O)n(Cc2ccc(F)cc2)c2nc3c(c(=O)n(C)c(=O)n3C)n2c1=O | 54.9% | 49% | 18.8% | 6.6 | 31.3% | 0 mm rat-1 | 0 number/group | 49% | 42% | 53% | 1.2 |  |  | 
2 | 93% | 21% and 22% | CC(C)=CCc1c(O)n(Cc2ccc(F)cc2)c2nc3c(c(=O)n(C)c(=O)n3C)n2c1=O | 80.6% | 69% | 14.3% | 8.4 | 21.4% |  |  | 35% | 22% | 29% | 4.8 | 67% | 21% | 59%
3 | 92% | 17% and 22% | CC(C)=CCc1c(O)n(Cc2ccccc2)c2nc3c(c(=O)n(C)c(=O)n3C)n2c1=O | 10.1% |  | 40% | 10.9 | 46.7% | 9.6 mm rat-1 | 0 number/group | 76% | 30% | 26% | 3.1 and 4.3 | 70% | 24% | 63%
